According to ChEMBL document CHEMBL1144509, “Identification of some novel AHAS inhibitors via molecular docking and virtual screening approach” (Bioorg Med Chem, 2007):
Peptide text beside a SMILES is read from it.

What was measured:
[1] = tested on: Brassica rapa subsp. oleifera; assay: Herbicidal activity against Brassica campestris L assessed as inhibition of rape root growth at 100 ug/ml; format: functional
Method in brief: (§1)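 Rape seeds pre-soaked 4 h in distilled water, then set on filter paper in 6-cm dishes wetted with 2 ml test solution, usually 10 seeds per plate, duplicate plates. Germination in the dark for 72 h at 28 (±1) °C. Mean length of 10 roots measured. Percent inhibition calculated against distilled-water controls.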

[2] = tested on: Brassica rapa subsp. oleifera; assay: Herbicidal activity against Brassica campestris L assessed as inhibition of rape root growth at 10 ug/ml; format: functional; method in brief: as §1
[3] = Inhibition of Arabidopsis thaliana AHAS
Method in brief: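 Purified recombinant plant AHAS. Colorimetric assay in 50 mM potassium phosphate pH 7.0 with 50 mM pyruvate, 1 mM thiamine diphosphate, 10 mM MgCl2 and 10 µM FAD, compounds given as emulsions, 30 min at 37 °C. Stopped with 10% H2SO4, then 60 °C for 15 min to convert acetolactate to acetoin. Acetoin developed with 0.5% creatine and 5% α-naphthol for 15 min at 60 °C, read at A525.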

Compound | inhibition at 100 µg/mL [1] [%] | inhibition at 10 µg/mL [2] [%] | Ki [3] [µM]
O=C(O)Cc1cccc(CC(=O)O)c1 | 2.6 | 0 | 
O=C(NC(Cc1c[nH]cn1)C(=O)O)OCc1ccccc1 (stereo unspecified) | 0 | 0 | 
O=C(O)CC(NC(=O)OCc1ccccc1)C(=O)O (stereo unspecified) | 0 | 0 | 
O=C(O)c1ccc(SSc2ccc(C(=O)O)cn2)nc1 | 12.1 | 6 | 15.2
O=C(O)c1cccc(F)c1C(=O)O | 0 | 0 | 
NC(=O)CCC(NC(=O)OCc1ccccc1)C(=O)O (stereo unspecified) | 6.3 | 0 | 
NC(=O)CCC(NC(=O)OCC1c2ccccc2-c2ccccc21)C(=O)O (stereo unspecified) | 13.9 | 0 | 
CC(O)C(NC(=O)OCC1c2ccccc2-c2ccccc21)C(=O)O (stereo unspecified) | 25.7 | 0 | 
O=C(O)c1cc(-c2cc(C(=O)O)c3ccccc3n2)nc2ccccc12 | 1.4 | 0 | 
CC(NC(=O)OCC1c2ccccc2-c2ccccc21)C(=O)O (stereo unspecified) | 12.9 | 0 | 
O=C(O)C(Cc1ccc(O)cc1)NSc1ccccc1[N+](=O)[O-] (stereo unspecified) | 0 | 0 | 
O=C(O)C(Cc1c[nH]c2ccccc12)NSc1ccccc1[N+](=O)[O-] (stereo unspecified) | 74.8 | 60.5 | 90.7
N[C@@H](Cc1ccc(O)cc1)C(=O)N[C@@H](Cc1ccccc1)C(=O)O (H-Tyr-Phe-OH) | 0 | 0 | 
O=C1/C(=C2\Nc3ccc(S(=O)(=O)O)cc3C2=O)Nc2ccc(S(=O)(=O)O)cc21 [INDIGOTINDISULFONATE] | 0 | 0 | 42.1
